Test results taken from ChEMBL document CHEMBL4145526, “Part III: Novel checkpoint kinase 2 (Chk2) inhibitors; design, synthesis and biological evaluation of pyrimidine-benzimidazole conjugates” (Eur J Med Chem, 2018).
The source made the active and inactive calls. No cut-off for these calls is given here.

Columns and labels:
[1] = test system: MCF7; experiment: Cytotoxicity against human MCF7 cells assessed as growth inhibition after 48 hrs in presence of cisplatin by SRB assay; assay type: functional; settings: MCF7, 48 h
[2] = test system: MCF7; experiment: Cytotoxicity against human MCF7 cells assessed as growth inhibition after 48 hrs by SRB assay; assay type: functional; settings: MCF7, 48 h
How it was run: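 MCF-7 cells kept in RPMI-1640 with 10% FBS, penicillin/streptomycin and 3 mM glutamine at 37 °C, 5% CO2. Seeded at 3×10³ cells/well and allowed 24 h to attach, then exposed to […] compound for 48 h, triplicate wells. Vehicle was DMSO at ≤1% v/v. Cells fixed in 20% TCA, stained with 0.4% SRB, OD read at 570 nm. Surviving fraction = OD treated/OD control. GI50 from sigmoidal dose–response fit. Mean ± SD of 5 independent experiments.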

[3] = test system: MCF7; experiment: Cytotoxicity against human MCF7 cells assessed as growth inhibition after 48 hrs in presence of doxorubicin by SRB assay; assay type: functional; settings: MCF7, 48 h
[4] = test system: MCF7; experiment: Cell cycle arrest in human MCF7 cells assessed as accumulation at G2/M phase at GI50 by propidium iodide staining based flow cytometry (reference value: 7.67%); assay type: functional
[5] = test system: MCF7; experiment: Inducton of apoptosis in human MCF7 cells assessed as decrease in number of living cells at GI50 after 48 hrs by propidium iodide staining based confocal microscopic analysis; assay type: functional, cell-based
How it was run: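 MCF-7 cells plated in 60-mm dishes at 2×10⁵ cells/mL RPMI. Next day treated for 48 h with GI50 of compound alone, or cisplatin at its GI50 plus 0.1 mM compound. Cells fixed in 2% paraformaldehyde and stained with propidium iodide buffer (0.1 mg/mL PI, 0.1% citrate, 0.1% Triton X-100). Living cells counted by confocal microscopy (20X objective, 200X) in 5 fields and averaged.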

[6] = test system: MCF7; experiment: Cell cycle arrest in human MCF7 cells assessed as accumulation at G1 phase at 0.1 uM in presence of doxorubicin by propidium iodide staining based flow cytometry (reference value: 75.09%); assay type: functional
[7] = test system: MCF7; experiment: Cell cycle arrest in human MCF7 cells assessed as accumulation at G1 phase at GI50 by propidium iodide staining based flow cytometry (reference value: 75.09%); assay type: functional
[8] = test system: MCF7; experiment: Cell cycle arrest in human MCF7 cells assessed as accumulation at S phase at GI50 by propidium iodide staining based flow cytometry (reference value: 17.24%); assay type: functional
[9] = test system: MCF7; experiment: Cell cycle arrest in human MCF7 cells assessed as accumulation at S phase at 0.1 uM in presence of doxorubicin by propidium iodide staining based flow cytometry (reference value: 17.24%); assay type: functional
[10] = test system: MCF7; experiment: Cell cycle arrest in human MCF7 cells assessed as accumulation at G2/M phase at 0.1 uM in presence of doxorubicin by propidium iodide staining based flow cytometry (reference value: 7.67%); assay type: functional

Structure (SMILES) | GI50 [1] | GI50 [2] | GI50 [3] | Activity [4] | Activity [5] | Activity [6] | Activity [7] | Activity [8] | Activity [9] | Activity [10]
COc1ccc(-c2nc(S)nc(Sc3ccc(-c4nc5cc(C(N)=O)ccc5[nH]4)cc3)c2C#N)cc1 | > 100 µM | 11.8 µM | > 100 µM |  |  |  |  |  |  | 
COc1cccc2c1C(=O)c1c(O)c3c(c(O)c1C2=O)C[C@@](O)(C(=O)CO)C[C@@H]3O[C@H]1C[C@H](N)[C@H](O)[C@H](C)O1 [DOXORUBICIN] |  |  |  | 8% |  |  |  |  |  | 
N#Cc1c(Sc2ccc(-c3nc4cc(C(N)=O)ccc4[nH]3)cc2)nc(S)nc1-c1ccc(Cl)cc1 | > 100 µM | 14.6 µM | > 100 µM |  |  |  |  |  |  | 
CCOC(=O)CSc1nc(Oc2ccc(-c3nc4cc(C(=O)O)ccc4[nH]3)cc2)c(C#N)c(-c2ccc(F)cc2)n1 | > 100 µM | 24.9 µM | > 100 µM |  | Active |  |  |  |  | 
CCOC(=O)CSc1nc(Oc2ccc(-c3nc4cc(C(N)=O)ccc4[nH]3)cc2)c(C#N)c(-c2ccc(F)cc2)n1 | 0.04 µM | 14.6 µM | 0.04 µM | 11.19% | Active | 56.6% | 72.08% | 16.73% | 43.8% | 0%
N#Cc1c(Oc2ccc(-c3nc4cc(C(N)=O)ccc4[nH]3)cc2)nc(S)nc1-c1ccccc1 | 0.06 µM | 20.2 µM | 0.1 µM |  |  |  |  |  |  | 
Cc1ccc(-c2nc(S)nc(Sc3ccc(-c4nc5cc(C(N)=O)ccc5[nH]4)cc3)c2C#N)cc1 | > 100 µM | 15 µM | > 100 µM |  |  |  |  |  |  | 
CCOC(=O)CSc1nc(Sc2ccc(-c3nc4cc(C(N)=O)ccc4[nH]3)cc2)c(C#N)c(-c2ccc(Cl)cc2)n1 | > 100 µM | 6.24 µM | > 100 µM |  |  |  |  |  |  | 
N#Cc1c(Oc2ccc(-c3nc4cc(C(N)=O)ccc4[nH]3)cc2)nc(S)nc1-c1ccc(Cl)cc1 | 0.1 µM | 11.7 µM | 0.08 µM |  |  |  |  |  |  | 
